{
  "source": "ChEMBL document CHEMBL1123247",
  "about": "“Nucleoside conjugates. 7. Synthesis and antitumor activity of 1-beta-D-arabinofuranosylcytosine conjugates of ether lipids” (J Med Chem, 1986)",
  "key": {"P388 [1]": {"test_system": "P388", "assay": "Antitumor activity was determined against the ip implanted P388 leukemia in mice by range in survival days at 60 mg/kg (1-5qd treatment schedule) dosage; 21-24", "type": "functional, Mus musculus", "details": "route intraperitoneal"}, "L1210 [2]": {"test_system": "L1210", "assay": "Antitumor activity was determined against the ip implanted L1210 leukemia in mice by median survival time at 100 mg/kg (treatment of 1-5qd schedule) dosage; 23.0/7.0", "details": "route intraperitoneal"}, "L1210 [3]": {"test_system": "L1210", "assay": "Antitumor activity was determined against the ip implanted L1210 leukemia in mice by range in survival days at 300 mg/kg (treatment of 1qd schedule) dosage; Range is 14->45", "type": "functional, Mus musculus", "details": "route intraperitoneal", "summary_of_the_method": "(§1)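 DBA/2J mice, 23-28 g, in groups of 6, were inoculated ip with 1×10^6 L1210 cells on day 0. Dosing was ip starting 24 h later on the stated daily schedules. Conjugates were given as sonicated solutions and reference prodrugs as suspensions in 0.9% NaCl with 0.5% Tween-80. Mice were observed daily until death or 45 days. Median survival T/C was calculated from survivors per NCI protocols.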"}, "L1210 [4]": {"test_system": "L1210", "assay": "Antitumor activity was determined against the ip implanted L1210 leukemia in mice by change in […] at 40 mg/kg (treatment of 1-5qd schedule) dosage", "type": "functional, Mus musculus", "details": "route intraperitoneal", "summary_of_the_method": "(§2)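 DBA/2J mice, 6 per group (wt 23-28 g), inoculated ip with 1×10^6 L1210 cells on day 0. Treatment was given ip in 0.9% NaCl with 0.5% Tween-80, starting 24 h later. Weight change was taken on day 8. Mice were observed daily until death or 45 days. Median survival T/C and %ILS = (T/C − 1) × 100 came from survivors per NCI protocols, and 45-day survivors were counted.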"}, "L1210 [5]": {"test_system": "L1210", "assay": "Antitumor activity was determined against the ic implanted L1210 lymphoid leukemia in mice by percent median survival rate (treated/control) at 80 mg/kg (1-5qd treatment schedule) dosage; 22.0/8.0", "type": "functional, Mus musculus"}, "L1210 [6]": {"test_system": "L1210", "assay": "Antitumor activity against ic implanted L1210 lymphoid leukemia in mice expressed as active dose range (1,5,9qd treatment schedule) required to produce increase in life span by >25% was determined; Range 67-133", "type": "functional, Mus musculus", "summary_of_the_method": "(§3)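 DBA/2J mice, groups of 6 (26-32 g), got 1 × 10^5 L1210 cells ic on day 0. Dosing was ip starting 24 h later, as a sonicated solution or suspension in 0.9% NaCl with 0.5% Tween-80, over a wide dose range. Mice were followed daily until death. Median survival T/C was taken from survivors per NCI protocols, and ILS = (T/C − 1) × 100. Active range means doses giving ILS ≥25%; optimal dose means greatest ILS.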"}, "P388 [7]": {"test_system": "P388", "assay": "Antitumor activity was determined against the ip implanted P388 leukemia in mice by 45-day survivors in mice at 500 mg/kg (1 qd treatment schedule) dosage", "type": "functional, Mus musculus", "details": "route intraperitoneal", "summary_of_the_method": "(§4)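 DBA/2J mice, 23-33 g, in groups of 6, were inoculated ip with 1×10^6 P388 cells on day 0. Dosing was ip from 24 h on the stated schedules, in 0.9% NaCl with 0.5% Tween-80 (sonicated solution or suspension). Survival was followed daily until death or 45 days. Median T/C was calculated from survivors per NCI protocols, with ILS = (T/C − 1) × 100.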"}, "P388 [8]": {"test_system": "P388", "assay": "Antitumor activity against ip implanted P388 leukemia in mice expressed as active dose range (1,5,9qd treatment schedule) required to produce increase in life span by >25% was determined; Range is 100-167", "type": "functional, Mus musculus", "summary_of_the_method": "(§5)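 P388 leukemia: 1 × 10^6 cells were given ip on day 0 to DBA/2J mice, groups of 6 (23-33 g). Treatment was ip from 24 h after inoculation, vehicle 0.9% NaCl with 0.5% Tween-80. Mice were observed daily until death or 45 days. Median survival T/C was calculated from survivors per NCI protocols, and ILS = (T/C − 1) × 100. Active range means doses giving ILS ≥25%; optimal dose means greatest ILS.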"}, "P388 [9]": {"test_system": "P388", "assay": "Antitumor activity was determined against the ip implanted P388 leukemia in mice by range in survival days at 60 mg/kg (1-5qd treatment schedule) dosage; Range is 35->45", "type": "functional, Mus musculus", "details": "route intraperitoneal"}, "L1210 [10]": {"test_system": "L1210", "assay": "Antitumor activity was determined against the ic implanted L1210 lymphoid leukemia in mice by change in […] at 100 mg/kg (treatment of 1-5qd schedule) dosage", "type": "functional, Mus musculus", "summary_of_the_method": "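DBA/2J mice, 6 per group (wt 26-32 g), inoculated ic with 1×10^5 L1210 cells on day 0. Dosing ip began 24 h after inoculation, with a sonicated solution or suspension in 0.9% NaCl containing 0.5% Tween-80, given over a range of doses. Animals were followed daily until death. Body weight change, median survival T/C, and %ILS = (T/C − 1) × 100 were computed from survivors per NCI protocols.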"}, "L1210 [11]": {"test_system": "L1210", "assay": "Antitumor activity against ip implanted L1210 leukemia in mice expressed as active dose range (1 qd treatment schedule) required to produce increase in life span by >25% was determined; Range is 300-400", "type": "functional, Mus musculus", "summary_of_the_method": "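DBA/2J mice, groups of 6 (23-28 g), were inoculated ip with 1 × 10^6 L1210 cells on day 0. Dosing was ip from 24 h, in 0.9% NaCl with 0.5% Tween-80 (sonicated solution or suspension). Mice were observed daily until death or day 45. Median survival T/C followed NCI protocols, and ILS = (T/C − 1) × 100. Active range means doses giving ILS ≥25%; optimal dose means greatest ILS.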"}, "L1210 [12]": {"test_system": "L1210", "assay": "Antitumor activity was determined against the ic implanted L1210 lymphoid leukemia in mice by percent increase in life span at 100 mg/kg (treatment of 1-5qd schedule) dosage", "type": "functional, Mus musculus", "summary_of_the_method": "as §3"}, "P388 [13]": {"test_system": "P388", "assay": "Antitumor activity was determined against the ip implanted P388 leukemia in mice by percent increase in life span at 60 mg/kg (treatment of 1-5qd schedule) dosage", "type": "functional, Mus musculus", "details": "route intraperitoneal", "summary_of_the_method": "as §4"}, "P388 [14]": {"test_system": "P388", "assay": "Antitumor activity against ip implanted P388 leukemia in mice expressed as active dose range (1-5qd treatment schedule) required to produce increase in life span by >25% was determined; Range is 40-60", "type": "functional, Mus musculus", "summary_of_the_method": "as §5"}, "Glioblastoma cell line": {"test_system": "Glioblastoma cell line", "assay": "Compound was tested for the inhibition of glioblastoma", "type": "functional, cell-based", "details": "Homo sapiens", "summary_of_the_method": "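Human leukemia and solid tumor cells in culture were exposed to compound for 48 h. Viability was scored by trypan blue dye exclusion. IC50 (50% inhibition) was estimated from response curves of three separate experiments.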"}, "L1210 [15]": {"test_system": "L1210", "assay": "Antitumor activity was determined against the ip implanted L1210 leukemia in mice by percent median survival rate (treated/control) at 400 mg/kg (treatment of 1qd schedule) dosage; 9.5/8.0", "type": "functional, Mus musculus", "details": "route intraperitoneal", "summary_of_the_method": "as §1"}, "L1210 [16]": {"test_system": "L1210", "assay": "Antitumor activity against the ic implanted L1210 lymphoid leukemia in mice expressed as optimal dose (1-9qd treatment schedule) required to produce greatest increase in life span was determined", "type": "functional, Mus musculus", "summary_of_the_method": "as §3"}, "L1210 [17]": {"test_system": "L1210", "assay": "Antitumor activity was determined against the ip implanted L1210 leukemia in mice by change in […] at 400 mg/kg (treatment of 1-5qd schedule) dosage", "type": "functional, Mus musculus", "details": "dose 200 mg/kg; route intraperitoneal; in the assay text read “200 mg/kg” for “400 mg/kg”", "summary_of_the_method": "as §2"}, "L1210 [18]": {"test_system": "L1210", "assay": "Antitumor activity was determined against the ic implanted L1210 lymphoid leukemia in mice by median survival time at 300 mg/kg (treatment of 1-5qd schedule) dosage; 16.0/7.0"}},
  "data": [
    {"compound": "CCCCCCCCCCCCCCCCCCOCC(COP(=O)(O)OP(=O)(O)OC[C@H]1O[C@@H](n2ccc(N)nc2=O)[C@@H](O)[C@@H]1O)OC(=O)CCCCCCCCCCCCCCC", "note": "(mixture of isomers)", "values": [
      {"measurement": "Range", "setting": "P388 [1]", "result": 21},
      {"measurement": "median survival time", "setting": "L1210 [2]", "result": 23, "unit": "days"}
    ]},
    {"compound": "CCCCCCCCCCCCCCCC(=O)OC[C@H](COP(=O)(O)OP(=O)(O)OC[C@H]1O[C@@H](n2ccc(N)nc2=O)[C@@H](O)[C@@H]1O)OC(=O)CCCCCCCCCCCCCCC", "values": [
      {"measurement": "Range", "setting": "L1210 [3]", "result": 14},
      {"measurement": "Weight change", "setting": "L1210 [4]", "result": -1.9, "unit": "g mouse-1"},
      {"measurement": "median survival time", "setting": "L1210 [5]", "result": 22, "unit": "days"},
      {"measurement": "Active dose range", "setting": "L1210 [6]", "result": 67, "unit": "mg/kg/day"},
      {"measurement": "Survivors", "setting": "P388 [7]", "result": 4},
      {"measurement": "Active dose range", "setting": "P388 [8]", "result": 100, "unit": "mg/kg/day"},
      {"measurement": "Range", "setting": "P388 [9]", "result": 35}
    ]},
    {"compound": "CCCCCCCCCCCCCCCCOCC(COP(=O)(O)OP(=O)(O)OC[C@H]1O[C@@H](n2ccc(N)nc2=O)[C@@H](O)[C@@H]1O)OC(=O)CCCCCCCCCCCCCCC", "note": "(mixture of isomers)", "values": [
      {"measurement": "Weight change", "setting": "L1210 [10]", "result": -2.03, "unit": "g mouse-1"},
      {"measurement": "Active dose range", "setting": "L1210 [11]", "result": 300, "unit": "mg/kg/day"},
      {"measurement": "ILS", "setting": "L1210 [12]", "result": 214},
      {"measurement": "ILS", "setting": "P388 [13]", "result": ">309"},
      {"measurement": "Active dose range", "setting": "P388 [14]", "result": 40, "unit": "mg/kg/day"}
    ]},
    {"compound": "Nc1ccn([C@@H]2O[C@H](CO)[C@@H](O)[C@@H]2O)c(=O)n1", "note": "[CYTARABINE]", "values": [
      {"measurement": "IC50", "setting": "Glioblastoma cell line", "result": "> 100", "unit": "µM"},
      {"measurement": "T/C", "setting": "L1210 [15]", "result": 9.5, "unit": "%"},
      {"measurement": "Optimal dose", "setting": "L1210 [16]", "result": 100, "unit": "mg"},
      {"measurement": "Weight change", "setting": "L1210 [17]", "result": -2.9, "unit": "g mouse-1"},
      {"measurement": "median survival time", "setting": "L1210 [18]", "result": 16, "unit": "days"}
    ]}
  ]
}
